Experimental data of several laboratories.
Protocols differ between the studies behind these lines.
Target: Mitogen-activated protein kinase kinase kinase kinase 3 (MAP4K3, Homo sapiens, UniProt Q8IVH8)
Residues used in one study (Q8IVH8 1-894): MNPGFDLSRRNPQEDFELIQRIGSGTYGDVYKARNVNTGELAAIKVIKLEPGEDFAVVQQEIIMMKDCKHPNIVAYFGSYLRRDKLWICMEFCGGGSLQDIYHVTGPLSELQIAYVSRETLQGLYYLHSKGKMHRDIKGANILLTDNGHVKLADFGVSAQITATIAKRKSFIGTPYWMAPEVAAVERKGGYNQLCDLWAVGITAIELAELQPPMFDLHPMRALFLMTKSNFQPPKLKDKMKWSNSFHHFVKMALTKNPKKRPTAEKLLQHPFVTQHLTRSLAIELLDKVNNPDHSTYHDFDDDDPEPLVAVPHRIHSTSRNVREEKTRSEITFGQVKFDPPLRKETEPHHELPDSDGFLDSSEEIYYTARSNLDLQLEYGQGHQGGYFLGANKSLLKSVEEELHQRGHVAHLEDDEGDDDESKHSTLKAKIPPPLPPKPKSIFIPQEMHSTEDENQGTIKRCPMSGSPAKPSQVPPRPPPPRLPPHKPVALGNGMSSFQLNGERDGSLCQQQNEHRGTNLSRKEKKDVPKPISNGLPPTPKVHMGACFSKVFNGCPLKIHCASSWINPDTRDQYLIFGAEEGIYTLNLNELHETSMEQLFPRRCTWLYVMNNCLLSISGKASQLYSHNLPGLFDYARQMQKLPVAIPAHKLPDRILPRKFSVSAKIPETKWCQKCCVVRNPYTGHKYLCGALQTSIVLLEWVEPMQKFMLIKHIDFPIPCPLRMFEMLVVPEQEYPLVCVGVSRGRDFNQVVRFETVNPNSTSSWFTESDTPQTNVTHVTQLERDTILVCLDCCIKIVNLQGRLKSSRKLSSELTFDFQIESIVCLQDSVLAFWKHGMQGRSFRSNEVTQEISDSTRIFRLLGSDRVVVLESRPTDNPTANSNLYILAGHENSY

O=C(Nc1cnn(-c2csc(C(=O)NC3COC3)c2)c1)Nc1c(F)cccc1Cl — remaining activity (enzyme activity, inhibitor; 5 µM): 100%
CNC(=O)c1ccc(Nc2ncc(C(F)(F)F)c(NCc3nccnc3N(C)S(C)(=O)=O)n2)cc1 — remaining binding (cell-free assay, competition with immobilised ligand; 0.1 µM): 95%
COc1cc(Cl)c(C(=O)N[C@@H](CN[C@H]2CC[C@@H](N)CC2)Cc2ccc(C#N)cc2)cc1-c1ccc(CN[C@H](C)c2ccc(C)cc2)o1 — remaining activity (enzyme activity, inhibitor; 1 µM): 98%
Cc1ccc(C(=O)NCc2ccsc2)cc1C#Cc1cn(C(C)C)c2ncnc(N)c12 — activity vs control (enzyme activity, inhibitor; 1 µM): 54%
Nc1ncnc2occ(-c3ccc(NC(=O)Nc4cc(C(F)(F)F)ccc4F)cc3)c12 — remaining signal (cell-free assay, inhibitor; 20 µM): 0.8%
COc1cc(Nc2cnc(C#N)c(O[C@H](C)CN(C)C)n2)ncc1-c1cnn(C)c1 — remaining activity (enzyme activity, inhibitor, radiometric; 1 µM): 45%
CCCCNc1ncc2c(-c3ccc(F)cc3)nn(C[C@H]3CC[C@H](N)CC3)c2n1 — inhibition (target engagement in cells, inhibitor, chemoproteomics; 20 mM): 44.6%
CC(=O)c1c(NS(C)(=O)=O)c2cc(-c3ccc(Cl)cc3)c(-c3ccc(Cl)cc3Cl)nc2n(C)c1=O — remaining binding (cell-free assay, competition with immobilised ligand; 1 µM): 99%
COc1cc(/C=C/C(=O)CC(=O)/C=C/c2ccc(O)c(OC)c2)ccc1O — activity vs control (enzyme activity, inhibitor; 1 µM): 87%
Cc1sc(C(=O)NC2COC2)cc1-n1cc(NC(=O)Nc2c(F)cccc2Cl)cn1 — remaining activity (enzyme activity, inhibitor; 10 µM): 118%
CCCCN(CCCC)C(=O)CN1C[C@H](c2cc(OC)c3c(c2)OCO3)[C@@H](C(=O)O)[C@@H]1CC(C)(C)CCC — remaining binding (cell-free assay, competition with immobilised ligand; 1 µM): 100%
FC(F)(F)Oc1cccc(-c2cnc3ccc(-c4ccncc4)nn23)c1 — activity vs control (enzyme activity, inhibitor, radiometric; 1 µM): 54%
Cc1ccc(C(=O)Nc2ccc(CN3CCN(C)CC3)c(C(F)(F)F)c2)cc1C#Cc1cnc2cccnn12 — remaining activity (enzyme activity, inhibitor; 23.5 nM): 89%
c1ccc(CNc2nc(N3CCOc4ccccc43)nc3c2CCCC3)cc1 — inhibition (target engagement in cells, inhibitor, chemoproteomics; 20 mM): 3.3%
CN1CC(Oc2cnc(C#N)cc2-c2ccn3nc(NC(=O)C4CC4)cc3c2)C1 — inhibition (enzyme activity, inhibitor; 1 µM): -4%
